Results as given in ChEMBL document CHEMBL4364341, “Radiosensitization of Head and Neck Squamous Cell Carcinoma (HNSCC) by a Podophyllotoxin” (ACS Med Chem Lett, 2019).
Activity calls are given as the source filed them. The rule behind the calls is not given here.

Tests used:
FaDu [1] = test: Synergistic antiproliferative activity against human FADU cells assessed as fractional inhibition at 5 uM preincubated for 1 hr followed by irradiation with 2.5 Gy IR and measured after 6 days by MTT assay (reference value: 0.131); assay type: functional
In short: (§1)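 FaDu or SCC-25 cells were grown in DMEM with 10% FBS at 37 °C and 5% CO2. They were seeded at 1000 cells/well in 96-well plates for 24 h, then dosed with compound (fresh DMSO stock diluted in medium) or vehicle. After 1 h, X-rays were given with a sliding 5 mm lead shield, so one plate held 0, 2.5, 5 and 10 Gy columns. After 6 days, MTT (0.5 mg/mL, 45 min) was added, then DMSO, and A570 was read. Values were normalised to the unirradiated vehicle control. Fractional inhibition = 1 − surviving fraction.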

SCC-25 [2] = test: Synergistic antiproliferative activity against human SCC25 cells assessed as combination index at 0.05 uM preincubated for 1 hr followed by irradiation with 10 Gy IR and measured after 6 days by MTT assay; assay type: functional
In short: (§2)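 SCC-25 cells grown in DMEM with 10% FBS at 37 °C, 5% CO2, seeded 1000 cells/well in 96-well plates and left 24 h. Drug in DMSO, diluted in complete medium, added 1 h before X-irradiation. A movable 5 mm lead shield gave 0, 2.5, 5 or 10 Gy on one plate. After 6 days, MTT readout at 570 nm. Combination index by Chou–Talalay from viability data.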

FaDu [3] = test: Synergistic induction of cell cycle arrest in human FADU cells assessed as increase in accumulation at G2/M phase at 0.5 uM followed irradiation with 5Gy IR incubated for 24 hrs by propidium iodide staining based flow cytometry; assay type: functional
In short: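 FaDu or SCC-25 cells, untreated, given 5 Gy IR, drug, or drug plus 5 Gy. Cell-cycle distribution by propidium iodide staining and flow cytometry at 6 h and 24 h after treatment. G0/G1, S and G2/M fractions compared with control by t test.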

SCC-25 [4] = test: Antiproliferative activity against human SCC25 cells assessed as fractional inhibition at 0.05 uM after 6 days in absence of irradiation by MTT assay; assay type: functional; in short: as §1
FaDu [5] = test: Synergistic antiproliferative activity against human FADU cells assessed as fractional inhibition at 0.005 uM preincubated for 1 hr followed by irradiation with 2.5 Gy IR and measured after 6 days by MTT assay (reference value: 0.131); assay type: functional; in short: as §1
SCC-25 [6] = test: Synergistic antiproliferative activity against human SCC25 cells assessed as combination index at 0.005 uM preincubated for 1 hr followed by irradiation with 5 Gy IR and measured after 6 days by MTT assay; assay type: functional; in short: as §2
SCC-25 [7] = test: Synergistic antiproliferative activity against human SCC25 cells assessed as combination index at 0.05 uM preincubated for 1 hr followed by irradiation with 5 Gy IR and measured after 6 days by MTT assay; assay type: functional; in short: as §2
FaDu [8] = test: Antiproliferative activity against human FADU cells assessed as fractional inhibition at 5 uM after 6 days in absence of irradiation by MTT assay; assay type: functional; in short: as §1
FaDu [9] = test: Induction of apoptosis in human FADU cells assessed as increase in Bax at 0.5 uM followed by irradiation with 5 Gy IR incubated for 48 hrs by immunoblot analysis; assay type: functional, cell-based
In short: (§3)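 FaDu cells received compound at 0.5 μM, 5 Gy IR, or both. After 48 h, lysates were immunoblotted for NRF2, cyclin B1, CDK1, Bax and Bcl-2. Membranes were then stripped and reprobed for β-actin as the loading control.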

SCC-25 [10] = test: Synergistic antiproliferative activity against human SCC25 cells assessed as fractional inhibition at 0.5 uM preincubated for 1 hr followed by irradiation with 2.5 Gy IR and measured after 6 days by MTT assay (reference value: 0.011); assay type: functional
In short: (§4)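 SCC-25 cells seeded 1000/well in 96-well plates in DMEM/10% FBS and left 24 h. Drug or vehicle added, then after 1 h X-irradiated to 2.5, 5 or 10 Gy on one plate using a shifted lead shield. Plates incubated 6 days, then MTT (0.5 mg/mL, 45 min), DMSO solubilisation, absorbance at 570 nm. Fractional inhibition = 1 − fraction of surviving cells.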

SCC-25 [11] = test: Synergistic antiproliferative activity against human SCC25 cells assessed as fractional inhibition at 0.005 uM preincubated for 1 hr followed by irradiation with 10 Gy IR and measured after 6 days by MTT assay (reference value: 0.347); assay type: functional; in short: as §4
FaDu [12] = test: Synergistic antiproliferative activity against human FADU cells assessed as combination index at 0.5 uM preincubated for 1 hr followed by irradiation with 5 Gy IR and measured after 6 days by MTT assay; assay type: functional
In short: (§5)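 Combination index was calculated by the Chou–Talalay median-effect method from the 6-day MTT viability data of the single-plate compound/X-ray (2.5, 5, 10 Gy) design. CI < 1 denotes synergy, CI = 1 additivity and CI > 1 antagonism.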

FaDu [13] = test: Induction of apoptosis in human FADU cells assessed as decrease in Bcl2 at 0.5 uM incubated for 48 hrs by immunoblot analysis; assay type: functional, cell-based; in short: as §3
SCC-25 [14] = test: Synergistic antiproliferative activity against human SCC25 cells assessed as fractional inhibition at 5 uM preincubated for 1 hr followed by irradiation with 5 Gy IR and measured after 6 days by MTT assay (reference value: 0.133); assay type: functional; in short: as §4
FaDu [15] = test: Synergistic antiproliferative activity against human FADU cells assessed as combination index at 5 uM preincubated for 1 hr followed by irradiation with 5 Gy IR and measured after 6 days by MTT assay; assay type: functional; in short: as §5
FaDu [16] = test: Synergistic antiproliferative activity against human FADU cells assessed as fractional inhibition at 0.005 uM preincubated for 1 hr followed by irradiation with 10 Gy IR and measured after 6 days by MTT assay (reference value: 0.388); assay type: functional; in short: as §1
SCC-25 [17] = test: Synergistic antiproliferative activity against human SCC25 cells assessed as combination index at 0.5 uM preincubated for 1 hr followed by irradiation with 5 Gy IR and measured after 6 days by MTT assay; assay type: functional; in short: as §2

With `COc1ccc2c(c1)N(CCO)C1=C(C(=O)OC1)C2c1ccccc1` (configuration not stated) the “fractional inhibitory concentration index (FICI)” value (FaDu [1]) was 0.501, the CI (SCC-25 [2]) was 1.056 and the “fold change (FC)” value (FaDu [3]) was 2. The “fractional inhibitory concentration index (FICI)” value (SCC-25 [4]) was 0.005, the “fractional inhibitory concentration index (FICI)” value (FaDu [5]) was 0.236 and the CI (SCC-25 [6]) was 0.801. The CI (SCC-25 [7]) was 1.753, the “fractional inhibitory concentration index (FICI)” value (FaDu [8]) was 0.437 and the Activity (FaDu [9]) was “Active”. The “fractional inhibitory concentration index (FICI)” value (SCC-25 [10]) was 0.452, the “fractional inhibitory concentration index (FICI)” value (SCC-25 [11]) was 0.388 and the CI (FaDu [12]) was 0.603. The Activity (FaDu [13]) was “Active”, the “fractional inhibitory concentration index (FICI)” value (SCC-25 [14]) was 0.728 and the CI (FaDu [15]) was 0.324. For the same molecule, the “fractional inhibitory concentration index (FICI)” value (FaDu [16]) was 0.346 and the CI (SCC-25 [17]) was 0.395.
